The source made the active and inactive calls. No cut-off for these calls is given here.
Assays:
DU-145 [1] = test: Cell cycle arrest in human DU145 cells assessed as accumulation at sub-G1 phase at 1 uM after 48 hrs by FACS analysis (reference value: 7.71%); type: functional
DU-145 [2] = test: Induction of apoptosis in human DU145 cells assessed as early apoptotic cells at 2 uM after 48 hrs by annexin-V/FITC/propidium iodide staining-based FACS analysis (reference value: 3.61%); type: functional
HeLa = test: Antiproliferative activity against human HeLa cells after 48 hrs by MTT assay; type: functional, cell-based
DU-145 [3] = test: Induction of apoptosis in human DU145 cells assessed as late apoptotic cells at 2 uM after 48 hrs by annexin-V/FITC/propidium iodide staining-based FACS analysis (reference value: 4.46%); type: functional
Calf thymus DNA [4] = test: Binding affinity to calf thymus double stranded DNA at 20 uM by CD spectroscopic method; type: nucleic-acid assay; settings: Bos taurus
DU-145 [5] = test: Induction of apoptosis in human DU145 cells assessed as viable cells at 1 uM after 48 hrs by annexin-V/FITC/propidium iodide staining-based FACS analysis (reference value: 91.44%); type: functional; settings: DU-145, 48 h, read-out: Activity
Calf thymus DNA [6] = test: Binding affinity to calf thymus double stranded DNA at 25 uM by UV-vis spectroscopic method; type: nucleic-acid assay; settings: Bos taurus
DU-145 [7] = test: Cell cycle arrest in human DU145 cells assessed as accumulation at G0/G1 phase at 2 uM after 48 hrs by FACS analysis (reference value: 53.60%); type: functional
[8] = biological target: T1, Topoisomerase I (Bos taurus) (UniProt Q2HPH0); test: Inhibition of calf thymus DNA topoisomerase 1 at 20 uM using pBR322 DNA as substrate after 30 mins by agarose gel electrophoresis method
T1 sequence (whole entry): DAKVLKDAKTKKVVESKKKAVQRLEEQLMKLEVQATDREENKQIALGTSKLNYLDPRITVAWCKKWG

Calf thymus DNA [9] = test: Binding affinity to calf thymus double stranded DNA assessed as hypochromicity at 10 uM by […] method; type: nucleic-acid assay; settings: Bos taurus
DU-145 [10] = test: Cell cycle arrest in human DU145 cells assessed as accumulation at G2/M phase at 1 uM after 48 hrs by FACS analysis (reference value: 21.07%); type: functional
DNA [11] = test: Induction of Escherichia coli pBR322 DNA cleavage at 20 uM incubated in dark condition by agarose gel electrophoresis; type: nucleic-acid assay
Outline: (§1)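 pBR322 plasmid DNA was incubated with 20 µM ligand, either in the dark or under UV-light irradiation for 1 h. Products were separated by gel electrophoresis. Irradiated DNA solution alone served as the control.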

DU-145 [12] = test: Induction of apoptosis in human DU145 cells assessed as early apoptotic cells at 1 uM after 48 hrs by annexin-V/FITC/propidium iodide staining-based FACS analysis (reference value: 3.61%); type: functional
DU-145 [13] = test: Induction of apoptosis in human DU145 cells assessed as necrotic cells at 2 uM after 48 hrs by annexin-V/FITC/propidium iodide staining-based FACS analysis (reference value: 0.49%); type: functional
DU-145 [14] = test: Induction of apoptosis in human DU145 cells assessed as late apoptotic cells at 1 uM after 48 hrs by annexin-V/FITC/propidium iodide staining-based FACS analysis (reference value: 4.46%); type: functional
DU-145 [15] = test: Induction of apoptosis in human DU145 cells assessed as necrotic cells at 1 uM after 48 hrs by annexin-V/FITC/propidium iodide staining-based FACS analysis (reference value: 0.49%); type: functional
MCF7 = test: Antiproliferative activity against human MCF7 cells after 48 hrs by MTT assay; type: functional, cell-based; settings: MCF7, 48 h
Calf thymus DNA [16] = test: Binding affinity to calf thymus double stranded DNA at 10 uM by spectrofluorimetric method; type: nucleic-acid assay; settings: Bos taurus
DU-145 [17] = test: Cell cycle arrest in human DU145 cells assessed as accumulation at S phase at 1 uM after 48 hrs by FACS analysis (reference value: 16.22%); type: functional
DU-145 [18] = test: Cell cycle arrest in human DU145 cells assessed as accumulation at S phase at 2 uM after 48 hrs by FACS analysis (reference value: 16.22%); type: functional
NIH3T3 = test: Antiproliferative activity against mouse NIH/3T3 cells after 48 hrs by MTT assay; type: functional, cell-based; settings: NIH3T3, 48 h
DU-145 [19] = test: Cell cycle arrest in human DU145 cells assessed as accumulation at G0/G1 phase at 1 uM after 48 hrs by FACS analysis (reference value: 53.60%); type: functional
A549 = test: Antiproliferative activity against human A549 cells after 48 hrs by MTT assay; type: functional, cell-based; settings: A549, 48 h
Calf thymus DNA [20] = test: Binding affinity to calf thymus double stranded DNA at 15 uM by ostwald viscometer; type: nucleic-acid assay; settings: Bos taurus
DU-145 [21] = test: Induction of apoptosis in human DU145 cells assessed as viable cells at 2 uM after 48 hrs by annexin-V/FITC/propidium iodide staining-based FACS analysis (reference value: 91.44%); type: functional; settings: DU-145, 48 h, read-out: Activity
DU-145 [22] = test: Cell cycle arrest in human DU145 cells assessed as accumulation at G2/M phase at 2 uM after 48 hrs by FACS analysis (reference value: 21.07%); type: functional
DU-145 [23] = test: Cell cycle arrest in human DU145 cells assessed as accumulation at sub-G1 phase at 2 uM after 48 hrs by FACS analysis (reference value: 7.71%); type: functional
DU-145 [24] = test: Antiproliferative activity against human DU145 cells after 48 hrs by MTT assay; type: functional, cell-based; settings: DU-145, 48 h
DNA [25] = test: Induction of Escherichia coli pBR322 DNA cleavage at 20 uM incubated in presence of UV-light for 1 hr by agarose gel electrophoresis; type: nucleic-acid assay; outline: as §1

**Q.** What does the source list for `Fc1ccc(-c2nc(C(c3c[nH]c4ccccc34)c3c[nH]c4ccccc34)cc3c2[nH]c2ccccc23)cc1`?
**A.** Activity (DU-145 [1]): 6.91%; Activity (DU-145 [2]): 38.28%; IC50 (HeLa): 3.25 µM; Activity (DU-145 [3]): 5.06%; Activity (Calf thymus DNA [4]): Active; viability at 1 µM (DU-145 [5]): 84.7%; Activity (Calf thymus DNA [6]): Active; Activity (DU-145 [7]): 13.58%; inhibition [8]: Active; Activity (Calf thymus DNA [9]): 10 to 12%; Activity (DU-145 [10]): 57.46%; Activity (DNA [11]): Not Active; Activity (DU-145 [12]): 8.49%; Activity (DU-145 [13]): 1.14%; Activity (DU-145 [14]): 6.55%; Activity (DU-145 [15]): 0.23%; IC50 (MCF7): 8.5 µM; Activity (Calf thymus DNA [16]): Active; Activity (DU-145 [17]): 19.16%; Activity (DU-145 [18]): 17.41%; IC50 (NIH3T3): 140 µM; Activity (DU-145 [19]): 15.15%; IC50 (A549): 2.04 µM; Activity (Calf thymus DNA [20]): Active; viability at 2 µM (DU-145 [21]): 55.5%; Activity (DU-145 [22]): 62.86%; Activity (DU-145 [23]): 4.93%; IC50 (DU-145 [24]): 1.8 µM; Activity (DNA [25]): Active

— ChEMBL document CHEMBL4138165, “Design, synthesis and biological evaluation of new β-carboline-bisindole compounds as DNA binding, photocleavage agents and topoisomerase I inhibitors” (Eur J Med Chem, 2018)
